Laboratory results from ChEMBL document CHEMBL2086304, “Synthesis and in vitro antimycobacterial and isocitrate lyase inhibition properties of novel 2-methoxy-2'-hydroxybenzanilides, their thioxo analogues and benzoxazoles” (Eur J Med Chem, 2012).
≈ marks a conversion by molar mass, not a printed value.

How the values were obtained:
Mycobacterium kansasii [1] = test: Antimycobacterial activity against isoniazid resistance Mycobacterium kansasii 225/80 after 7 days by micromethod; type: functional; details: 225/80, 168 h
Mycobacterium kansasii [2] = test: Antimycobacterial activity against isoniazid resistance Mycobacterium kansasii 225/80 after 21 days by micromethod; type: functional; details: 225/80, 504 h
Mycobacterium avium [3] = test: Antimycobacterial activity against isoniazid resistance Mycobacterium avium 330/88 after 21 days by micromethod; type: functional; details: 330/88, 504 h
Outline: (§1)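 Inocula: M. tuberculosis My 331/88 at 10^-3 dilution, M. avium My 330/88 at 10^-5, M. kansasii My 235/80 and clinical isolate 6509/96 at 10^-4. Compounds added in DMSO at 1000 down to 0.5 (twofold series). Read at 14 and 21 days, plus 7 days for M. kansasii. MIC taken as lowest concentration inhibiting growth.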

Mycobacterium avium [4] = test: Antimycobacterial activity against isoniazid resistance Mycobacterium avium 330/88 after 14 days by micromethod; type: functional; details: 330/88, 336 h; outline: as §1
Mycobacterium kansasii [5] = test: Antimycobacterial activity against Mycobacterium kansasii 6509/96 clinical isolate after 21 days by micromethod; type: functional; details: 6509/96, 504 h; outline: as §1
[6] = target: T1, Isocitrate lyase (Mycobacterium tuberculosis) (UniProt P9WKK7); test: Inhibition of Mycobacterium tuberculosis H37Rv isocitrate lyase expressed in Escherichia coli HB101 at 10 umol/L
T1 sequence (whole entry): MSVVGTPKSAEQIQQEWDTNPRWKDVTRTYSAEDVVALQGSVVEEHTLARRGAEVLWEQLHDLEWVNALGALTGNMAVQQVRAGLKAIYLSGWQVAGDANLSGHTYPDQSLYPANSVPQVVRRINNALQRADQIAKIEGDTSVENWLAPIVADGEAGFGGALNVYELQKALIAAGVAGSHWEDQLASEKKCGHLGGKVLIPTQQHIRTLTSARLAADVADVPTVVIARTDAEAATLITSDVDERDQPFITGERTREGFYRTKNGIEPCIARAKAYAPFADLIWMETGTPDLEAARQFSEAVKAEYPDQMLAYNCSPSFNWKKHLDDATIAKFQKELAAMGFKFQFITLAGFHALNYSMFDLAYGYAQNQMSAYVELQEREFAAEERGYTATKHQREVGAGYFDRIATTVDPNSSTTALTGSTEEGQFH
Outline: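 Isocitrate lyase assayed per Dixon–Kornberg in 96-well format. Buffer: 50 mmol/L KH2PO4, 4 mmol/L MgCl2, 4 mmol/L phenylhydrazine, 12 mmol/L cysteine, pH 7.0. Glyoxylate phenylhydrazone read at 324 nm. Compounds added in DMSO, with DMSO-alone inhibition subtracted.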

Mycobacterium kansasii [7] = test: Antimycobacterial activity against Mycobacterium kansasii 6509/96 clinical isolate after 14 days by micromethod; type: functional; details: 6509/96, 336 h; outline: as §1
[8] = test system: Mycobacterium tuberculosis; test: Antimycobacterial activity against Mycobacterium tuberculosis 331/88 after 21 days by micromethod; type: functional; details: 331/88, 504 h; outline: as §1
Mycobacterium kansasii [9] = test: Antimycobacterial activity against Mycobacterium kansasii 6509/96 clinical isolate after 7 days by micromethod; type: functional; details: 6509/96, 168 h; outline: as §1
Mycobacterium kansasii [10] = test: Antimycobacterial activity against isoniazid resistance Mycobacterium kansasii 225/80 after 14 days by micromethod; type: functional; details: 225/80, 336 h
[11] = test system: Mycobacterium tuberculosis; test: Antimycobacterial activity against Mycobacterium tuberculosis 331/88 after 14 days by micromethod; type: functional; details: 331/88, 336 h; outline: as §1
[12] = Selectivity index, ratio of IC50 for human HepG2 cells to MIC for Mycobacterium tuberculosis 331/88 after 14 days; type: functional
Outline: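 Cytotoxicity in Hep G2 cells (passage 12), 10,000 cells/well, in MEM with 10% FBS, 1% glutamine and 1% nonessential amino acids. Cells preincubated 24 h, 37 °C, 5% CO2. Compounds in DMSO at eight concentrations in quadruplicate, 24 h. MTS-type reagent added for 1.5 h, A490 read, IC50 taken at 50% viability. SI = this IC50 over the 14-day M. tuberculosis MIC.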

HepG2 = test: Cytotoxicity against human HepG2 cells after 24 hrs by CellTiter-96 cell viability assay; type: functional, cell-based; details: HepG2, 24 h
Outline: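 Hep G2 human hepatic cells (passage 12), 10,000 per well, grown 24 h at 37 °C, 5% CO2 in MEM with 1% glutamine, 10% FBS and 1% nonessential amino acids. Compounds in DMSO at eight increasing concentrations, quadruplicate, 24 h at 37 °C. Kit reagent added, 1.5 h at 37 °C, absorbance 490 nm. IC50 is the concentration reducing viability to 50% of control.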

| SMILES | MIC (Mycobacterium kansasii [1]) [µM] | MIC (Mycobacterium kansasii [2]) [µM] | MIC (Mycobacterium avium [3]) [µM] | MIC (Mycobacterium avium [4]) [µM] | MIC (Mycobacterium kansasii [5]) [µM] | inhibition [6] [%] | MIC (Mycobacterium kansasii [7]) [µM] | MIC [8] [µM] | MIC (Mycobacterium kansasii [9]) [µM] | MIC (Mycobacterium kansasii [10]) [µM] | MIC [11] [µM] | Selectivity Index [12] | IC50 (HepG2) [µM] |
| --- | --- | --- | --- | --- | --- | --- | --- | --- | --- | --- | --- | --- | --- |
| COc1ccc(Cl)cc1C(=O)Nc1cc(Cl)c(Cl)cc1OC(=O)c1cc(Cl)ccc1OC | 4 (≈ 2.06 µg/mL) | 8 (≈ 4.12 µg/mL) | 62.5 (≈ 32.2 µg/mL) | 62.5 (≈ 32.2 µg/mL) | 8 (≈ 4.12 µg/mL) | 3 | 8 (≈ 4.12 µg/mL) | 8 (≈ 4.12 µg/mL) | 4 (≈ 2.06 µg/mL) | 8 (≈ 4.12 µg/mL) | 8 (≈ 4.12 µg/mL) | – | – |
| COc1ccc(Cl)cc1-c1nc2cc(Br)ccc2o1 | 250 (≈ 84.6 µg/mL) | 250 (≈ 84.6 µg/mL) | 250 (≈ 84.6 µg/mL) | 250 (≈ 84.6 µg/mL) | 250 (≈ 84.6 µg/mL) | 0 | 250 (≈ 84.6 µg/mL) | 250 (≈ 84.6 µg/mL) | 250 (≈ 84.6 µg/mL) | 250 (≈ 84.6 µg/mL) | 250 (≈ 84.6 µg/mL) | – | – |
| COc1cc(Cl)ccc1-c1nc2cc(Cl)c(Cl)cc2o1 | 250 (≈ 82.1 µg/mL) | 250 (≈ 82.1 µg/mL) | 500 (≈ 164 µg/mL) | 250 (≈ 82.1 µg/mL) | 250 (≈ 82.1 µg/mL) | 0 | 250 (≈ 82.1 µg/mL) | 250 (≈ 82.1 µg/mL) | 250 (≈ 82.1 µg/mL) | 250 (≈ 82.1 µg/mL) | 250 (≈ 82.1 µg/mL) | – | – |
| COc1cc(Cl)ccc1-c1nc2ccc(Br)cc2o1 | 125 (≈ 42.3 µg/mL) | 125 (≈ 42.3 µg/mL) | 125 (≈ 42.3 µg/mL) | 125 (≈ 42.3 µg/mL) | 125 (≈ 42.3 µg/mL) | 0 | 125 (≈ 42.3 µg/mL) | 125 (≈ 42.3 µg/mL) | 125 (≈ 42.3 µg/mL) | 125 (≈ 42.3 µg/mL) | 125 (≈ 42.3 µg/mL) | – | – |
| COc1cc(Cl)ccc1C(=S)Nc1ccc(C(F)(F)F)cc1O | – | 62.5 (≈ 22.6 µg/mL) | 62.5 (≈ 22.6 µg/mL) | 62.5 (≈ 22.6 µg/mL) | 62.5 (≈ 22.6 µg/mL) | 23 | 62.5 (≈ 22.6 µg/mL) | 62.5 (≈ 22.6 µg/mL) | 32 (≈ 11.6 µg/mL) | 62.5 (≈ 22.6 µg/mL) | 32 (≈ 11.6 µg/mL) | 0.1 | 3.14 |
| O=C(O)CC[N+](=O)[O-] | – | – | – | – | – | 25 | – | – | – | – | – | – | – |
| COc1cc(Cl)ccc1-c1nc2cc(Br)ccc2o1 | 250 (≈ 84.6 µg/mL) | 250 (≈ 84.6 µg/mL) | 250 (≈ 84.6 µg/mL) | 250 (≈ 84.6 µg/mL) | 250 (≈ 84.6 µg/mL) | 0 | 250 (≈ 84.6 µg/mL) | 250 (≈ 84.6 µg/mL) | 250 (≈ 84.6 µg/mL) | 250 (≈ 84.6 µg/mL) | 250 (≈ 84.6 µg/mL) | – | – |
| COc1cc(Cl)ccc1C(=O)Nc1ccc(C(F)(F)F)cc1O | – | 250 (≈ 86.4 µg/mL) | 62.5 (≈ 21.6 µg/mL) | 62.5 (≈ 21.6 µg/mL) | 250 (≈ 86.4 µg/mL) | 7 | 250 (≈ 86.4 µg/mL) | 250 (≈ 86.4 µg/mL) | 250 (≈ 86.4 µg/mL) | 250 (≈ 86.4 µg/mL) | 250 (≈ 86.4 µg/mL) | 0.02 | 3.9 |
| COc1cc(Cl)ccc1C(=O)Nc1ccc(Cl)cc1OC(=O)c1ccc(Cl)cc1OC | 16 (≈ 7.69 µg/mL) | 125 (≈ 60.1 µg/mL) | 62.5 (≈ 30 µg/mL) | 62.5 (≈ 30 µg/mL) | 62.5 (≈ 30 µg/mL) | 0 | 16 (≈ 7.69 µg/mL) | 8 (≈ 3.85 µg/mL) | 8 (≈ 3.85 µg/mL) | 32 (≈ 15.4 µg/mL) | 4 (≈ 1.92 µg/mL) | – | – |
| COc1ccc(Cl)cc1C(=S)Nc1ccc(C(F)(F)F)cc1O | – | 62.5 (≈ 22.6 µg/mL) | 62.5 (≈ 22.6 µg/mL) | 32 (≈ 11.6 µg/mL) | 62.5 (≈ 22.6 µg/mL) | 21 | 62.5 (≈ 22.6 µg/mL) | 62.5 (≈ 22.6 µg/mL) | 32 (≈ 11.6 µg/mL) | 62.5 (≈ 22.6 µg/mL) | 62.5 (≈ 22.6 µg/mL) | 0.06 | 3.69 |
| COc1ccc(Cl)cc1-c1nc2ccc(Br)cc2o1 | 125 (≈ 42.3 µg/mL) | 125 (≈ 42.3 µg/mL) | 125 (≈ 42.3 µg/mL) | 125 (≈ 42.3 µg/mL) | 125 (≈ 42.3 µg/mL) | 0 | 125 (≈ 42.3 µg/mL) | 125 (≈ 42.3 µg/mL) | 125 (≈ 42.3 µg/mL) | 125 (≈ 42.3 µg/mL) | 125 (≈ 42.3 µg/mL) | – | – |
| COc1ccc(Cl)cc1-c1nc2cc(Cl)c(Cl)cc2o1 | 125 (≈ 41.1 µg/mL) | 125 (≈ 41.1 µg/mL) | 125 (≈ 41.1 µg/mL) | 125 (≈ 41.1 µg/mL) | 125 (≈ 41.1 µg/mL) | 4 | 125 (≈ 41.1 µg/mL) | 125 (≈ 41.1 µg/mL) | 125 (≈ 41.1 µg/mL) | 125 (≈ 41.1 µg/mL) | 125 (≈ 41.1 µg/mL) | – | – |
